For orientation: inhibition means the drop in the measured response relative to a control, in per cent.

Peptide text beside a SMILES is read from it. * marks the point of attachment. Hydrocinnamoyl = O=C(CCc1ccccc1)*; Undecanoyl = CCCCCCCCCCC(=O)*; Cbz = O=C(OCc1ccccc1)*; NHNH2 = NN*

This is an account of results in ChEMBL document CHEMBL1153722, “Design, synthesis, and characterization of peptide-based rab geranylgeranyl transferase inhibitors” (J Med Chem, 2009).

The species entered for the experiment is Rattus norvegicus. Description: Inhibition of rat recombinant Rab geranylgeranyltransferase at 100 uM in presence of canine Rab7 and rat REP1 NBD-FPP based continuous fluorimetric assay. A digest of the protocol:
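Continuous fluorometric assay in 96/384-well format: 3 μM Rab7, 3 μM REP1, 9 μM NBD-FPP and 400 nM RabGGTase, with or without inhibitor. […] IC50 was calculated from three independent measurements.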
Take `O=C(CNC(=O)[C@H](Cc1c[nH]cn1)NC(=O)OCc1ccccc1)N[C@@H](Cc1ccc(O)cc1)C(=O)NCC(O)CO` (stereo partly specified): the inhibition turned out to be 74%.
The figure for `O=C(N[C@@H](Cc1ccccc1)C(=O)N[C@@H](Cc1ccccc1)C(=O)N[C@@H](Cc1ccc(O)cc1)C(=O)O)OCc1ccccc1` (Cbz-Phe-Phe-Tyr-OH) is 9%; for `CON(C)C(=O)[C@H](CCC(N)=O)NC(=O)[C@H](Cc1ccccc1)NC(=O)[C@@H](NC(=O)/C=C/c1ccccc1)[C@@H](C)O` it is 80%; for `CON(C)C(=O)[C@H](Cc1ccc(O)cc1)NC(=O)CNC(=O)[C@H](Cc1ccc(O)cc1)NC(=O)c1ccc(F)cc1` it is 84%.
The figure for `CCCCCCCCCCOc1ccc(C(=O)N[C@@H](Cc2c[nH]cn2)C(=O)N[C@@H](Cc2c[nH]cn2)C(=O)N[C@@H](CO)C(=O)NCCCn2ccnc2)cc1` is 52%; for `CCCCCCCCCCCOc1ccc(C(=O)N[C@@H](Cc2ccc(O)cc2)C(=O)N[C@@H](Cc2ccc(O)cc2)C(=O)N[C@@H](Cc2ccc(O)cc2)C(=O)O)cc1` it is 106%; for `O=C(N[C@@H](Cc1ccc(O)cc1)C(=O)N[C@@H](Cc1ccc(O)cc1)C(=O)N[C@@H](Cc1ccc(O)cc1)C(=O)OCCCl)c1ccc(F)cc1F` it is 71%.
The figure for `CC(C)CCNC(=O)[C@H](Cc1ccccc1)NC(=O)[C@H](Cc1ccccc1)NC(=O)[C@H](CC(C)C)NC(=O)/C=C/c1ccccc1` is 92%.
As to `COC(=O)[C@H](CCC(N)=O)NC(=O)[C@H](Cc1ccccc1)NC(=O)[C@@H](NC(=O)/C=C/c1ccccc1)[C@@H](C)O`, the inhibition is 92%.
As to `O=C(CNC(=O)[C@H](Cc1c[nH]cn1)NC(=O)c1coc(-c2ccccc2)n1)N[C@@H](Cc1c[nH]c2ccccc12)C(=O)O`, the inhibition was determined as 69%.
The figure for `CC(C)(C)Oc1ccc(C[C@H](NC(=O)CNC(=O)[C@H](Cc2ccc(OC(C)(C)C)cc2)NC(=O)c2coc(-c3ccccc3)n2)C(=O)O)cc1` is 75%; for `COC(=O)[C@H](CCC(N)=O)NC(=O)[C@H](NC(=O)[C@H]1CCCN1C(=O)c1ccc([N+](=O)[O-])c(NC(C)=O)c1)C(C)C` it is 98%.
Consider `COC(=O)[C@H](CO)NC(=O)[C@H](Cc1ccccc1)NC(=O)[C@H](CO)NC(=O)CCc1ccccc1` (Hydrocinnamoyl-Ser-Phe-Ser-OMe), for which the inhibition came to 90%.
`CCCCCCCCCCC(=O)N[C@@H](Cc1ccc(O)cc1)C(=O)N[C@@H](Cc1c[nH]cn1)C(=O)N[C@@H](Cc1c[nH]cn1)C(=O)O` (Undecanoyl-Tyr-His-His-OH): the inhibition came out at 64%.
The figure for `C[C@@H](O)[C@H](NC(=O)/C=C/c1ccccc1)C(=O)N[C@@H](Cc1ccccc1)C(=O)N[C@@H](CCC(N)=O)C(=O)Nc1nccs1` is 86%; for `CCCCCCCCCCC(=O)N[C@@H](Cc1c[nH]cn1)C(=O)N[C@@H](Cc1c[nH]cn1)C(=O)N[C@@H](Cc1ccc(O)cc1)C(=O)Nc1ccccn1` it is 70%; for `O=C(CCc1ccc(F)cc1)N[C@@H](Cc1ccc(O)cc1)C(=O)NCC(=O)N[C@@H](Cc1ccc(O)cc1)C(=O)Nc1ccc(F)cc1F` it is 89%.
The figure for `CCCCCCCCCCC(=O)N[C@@H](Cc1ccc(O)cc1)C(=O)N[C@@H](Cc1c[nH]cn1)C(=O)N[C@@H](Cc1ccc(O)cc1)C(=O)OCCN` is 61%; for `CC(C)(C)Oc1ccc(C[C@H](NC(=O)c2coc(-c3ccccc3)n2)C(=O)NCC(=O)N[C@@H](Cc2c[nH]c3ccccc23)C(=O)O)cc1` it is 32%.
The figure for `CCCCCCCCCCC(=O)N[C@@H](Cc1c[nH]cn1)C(=O)N[C@@H](Cc1c[nH]cn1)C(=O)N[C@@H](CO)C(=O)N(C)CCc1ccccn1` is 47%.
Regarding `COC(=O)[C@H](CC(C)C)NC(=O)[C@H](COC(C)(C)C)NC(=O)[C@H](Cc1ccccc1)NC(=O)c1ccc(-c2ccccc2)cc1`, the inhibition stood at 84%.
For the compound `NC(=O)CC[C@H](NC(=O)[C@H](Cc1ccccc1)NC(=O)CNC(=O)CCc1ccccc1)C(=O)O` (Hydrocinnamoyl-Gly-Phe-Gln-OH), the inhibition was determined as 94%.
The figure for `CCCCCCCCCCCC(=O)N[C@@H](Cc1ccc(O)cc1)C(=O)N[C@@H](Cc1c[nH]cn1)C(=O)N[C@@H](Cc1ccc(O)cc1)C(=O)Nc1ccccc1N` is 42%.
The figure for `CCCCCCCCCCOc1ccc(C(=O)N[C@@H](Cc2c[nH]cn2)C(=O)N[C@@H](Cc2c[nH]cn2)C(=O)N[C@@H](CO)C(=O)O)cc1` is 74%; for `O=C(CCc1ccccc1)N[C@@H](CO)C(=O)N[C@@H](Cc1ccccc1)C(=O)N[C@@H](CO)C(=O)O` (Hydrocinnamoyl-Ser-Phe-Ser-OH) it is 95%; for `NC(=O)[C@H](Cc1ccc(O)cc1)NC(=O)CNC(=O)[C@H](Cc1c[nH]cn1)NC(=O)OCc1ccccc1` (Cbz-His-Gly-Tyr-NH2) it is 89%.
The figure for `CCCCCCCCCCCCCC(=O)OC[C@H](NC(=O)[C@@H](NC(=O)[C@H](CCCCNC(=O)c1coc(-c2ccccc2)n1)NC(=O)c1coc(-c2ccccc2)n1)[C@H](C)O)C(=O)O` is 54%; for `O=C(/C=C/c1ccccc1)N[C@@H](Cc1ccccc1)C(=O)N[C@@H](Cc1ccccc1)C(=O)N[C@@H](Cc1ccc(O)cc1)C(=O)NC1CCCCC1` it is 71%; for `CCCCCCCCCCOc1ccc(C(=O)N[C@@H](Cc2c[nH]cn2)C(=O)N[C@@H](Cc2c[nH]cn2)C(=O)N[C@@H](CO)C(=O)OCCN)cc1` it is 70%.
In the case of `CCCCCCCCCCCCCCCC(=O)N[C@@H](Cc1ccc(O)cc1)C(=O)N[C@@H](Cc1ccc(O)cc1)C(=O)N[C@@H](Cc1ccc(O)cc1)C(=O)NCCCn1ccnc1`, the inhibition came out at 85%.
The figure for `O=C(CNC(=O)[C@H](Cc1ccc(O)cc1)NC(=O)c1ccc(F)cc1)N[C@@H](Cc1ccc(O)cc1)C(=O)NC1CCCCC1` is 74%.
The figure for `CC[C@H](C)[C@H](NC(=O)c1ccc(-c2ccccc2)cc1)C(=O)N[C@@H](C(=O)N[C@@H](CCC(N)=O)C(=O)NNC(=O)OC)C(C)C` is 99%.
For the compound `CON(C)C(=O)[C@H](CC(C)C)NC(=O)[C@H](CO)NC(=O)[C@H](Cc1ccccc1)NC(=O)/C=C/c1ccc(F)cc1`, the inhibition was 71%.
`COC(=O)[C@H](CO)NC(=O)[C@H](Cc1ccccc1)NC(=O)[C@H](CO)NC(=O)/C=C/c1ccc(F)cc1`: the inhibition was 98%.
The figure for `CC[C@H](C)[C@H](NC(=O)/C=C/c1ccc(F)cc1)C(=O)N[C@@H](C)C(=O)N[C@@H](CCC(N)=O)C(=O)O` is 83%.
Consider `O=C(CCc1ccccc1)N[C@@H](CO)C(=O)N[C@@H](Cc1ccccc1)C(=O)N[C@@H](CO)C(=O)NC1CCCCC1`, for which the inhibition came out at 90%.
The figure for `CCCCCCCCCCCOC(=O)[C@H](CO)NC(=O)CNC(=O)[C@H](CO)NC(=O)/C=C/c1ccc(F)cc1` is 70%; for `O=C(CNC(=O)[C@H](Cc1ccccc1)NC(=O)c1csc(-c2cccs2)n1)N[C@@H](CO)C(=O)Nc1nccs1` it is 124%.
The figure for `C=CCCCCCCCCCOC(=O)[C@H](CCC(N)=O)NC(=O)[C@H](Cc1ccccc1)NC(=O)[C@H](CO)NC(=O)CCc1ccccc1` is 120%.
Take `CC(=O)Nc1cc(C(=O)N2CCC[C@H]2C(=O)N[C@@H](C(=O)N[C@@H](CCC(=O)O)C(=O)O)C(C)C)ccc1[N+](=O)[O-]`: the inhibition came out at 95%.
The figure for `CCCCCCCCCCCOc1ccc(C(=O)N[C@@H](Cc2ccc(O)cc2)C(=O)N[C@@H](Cc2ccc(O)cc2)C(=O)N[C@@H](Cc2ccc(O)cc2)C(=O)NCCCn2ccnc2)cc1` is 48%.
The figure for `O=C(CNC(=O)[C@H](Cc1ccc(O)cc1)NC(=O)c1ccc(F)cc1)N[C@@H](Cc1ccc(O)cc1)C(=O)O` is 90%; for `CCCCCCCCCCC(=O)N[C@@H](Cc1c[nH]cn1)C(=O)N[C@@H](Cc1c[nH]cn1)C(=O)N[C@@H](Cc1ccc(O)cc1)C(=O)OC` (Undecanoyl-His-His-Tyr-OMe) it is 64%.
The figure for `O=C(CNC(=O)c1csc(-c2ccccc2)n1)N[C@@H](Cc1ccccc1)C(=O)N[C@@H](Cc1c[nH]cn1)C(=O)O` is 70%; for `C=CCCCCCCCCCOC(=O)[C@H](CO)NC(=O)[C@H](Cc1ccccc1)NC(=O)[C@H](CO)NC(=O)CCc1ccccc1` it is 84%.
With `NNC(=O)[C@H](CO)NC(=O)CNC(=O)[C@H](CO)NC(=O)CCc1ccccc1` (Hydrocinnamoyl-Ser-Gly-Ser-NHNH2), the inhibition came to 94%.
The figure for `CCCCCc1ccc(CCC(=O)N[C@H](Cc2ccc(O)cc2)C(=O)N[C@@H](Cc2ccccc2)C(=O)N[C@@H](Cc2ccc(O)cc2)C(=O)O)cc1` is 2%.
The figure for `O=C(CNC(=O)[C@@H]1CCCN1C(=O)/C=C/c1ccccc1)N[C@@H](Cc1ccccc1)C(=O)O` is 71%.
The figure for `NCCCC[C@H](NC(=O)CCc1ccccc1)C(=O)N[C@@H](Cc1c[nH]cn1)C(=O)N[C@@H](CO)C(=O)O` (Hydrocinnamoyl-Lys-His-Ser-OH) is 89%.
On to `O=C(CCNC(=O)[C@H](Cc1c[nH]cn1)NC(=O)OCc1ccccc1)N[C@@H](Cc1ccc(O)cc1)C(=O)NCC(O)CO` (stereo partly specified), for which the inhibition is 89%.
The figure for `CC(C)C[C@H](NC(=O)[C@H](CO)NC(=O)[C@H](Cc1ccccc1)NC(=O)/C=C/c1ccc(F)cc1)C(=O)Nc1nccs1` is 94%; for `O=C(/C=C/c1ccc(F)cc1)N[C@@H](CO)C(=O)N[C@@H](Cc1ccccc1)C(=O)N[C@@H](CO)C(=O)N1CCOCC1` it is 75%.
For `CC[C@H](C)[C@H](NC(=O)CCc1ccc(F)cc1)C(=O)N[C@@H](C)C(=O)N[C@@H](CCC(N)=O)C(=O)NNc1ccccc1`, the inhibition is 81%.
The figure for `CCC(C)OC(=O)[C@H](CCC(N)=O)NC(=O)[C@H](Cc1ccccc1)NC(=O)[C@@H](C)NC(=O)CCc1ccccc1` (stereo partly specified) is 83%; for `O=C(CCc1ccc(F)cc1)N[C@@H](Cc1ccc(O)cc1)C(=O)NCC(=O)N[C@@H](Cc1ccc(O)cc1)C(=O)Nc1ccccc1` it is 99%.
Take `O=C(CNC(=O)[C@H](Cc1c[nH]cn1)NC(=O)OCc1ccccc1)N[C@@H](Cc1ccc(O)cc1)C(=O)Nc1nccs1`: the inhibition is 82%.
